Measured values as given in article PMC10753549 (ACS Omega, 2023).
Where a name gives a salt, the structure may show the parent alone.

Key:
[1] = system: NS2B-NS3 protease; conditions: NS2B-NS3 inhibitors; cited from earlier work
[2] = system: brine shrimp (Artemia salina); assay: Brine shrimp lethality bioassay
[3] = Cytotoxicity assay on Vero cells; format: cell-based; conditions: African green monkey, virus-uninfected Vero cells, CC50 (50% cytotoxic concentration), 10-point dose–response curves in triplicate
How it was run: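 Vero cells were grown in DMEM with 10% FBS, 1% penicillin/streptomycin and 2 mM L-glutamine. Virus-uninfected cells were exposed to test compound at ten concentrations. CC50 was calculated from the 10-point dose–response curves, run in triplicate.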

[4] = system: Zika virus strain MR766; assay: Anti-ZIKV viral immunofluorescence assay in Vero cells; format: cell-based, Zika virus (MR766 Africa lineage)
How it was run: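 Vero cells kept in DMEM with 10% FBS, 1% penicillin/streptomycin and 2 mM L-glutamine. They were pretreated with test compound at ten concentrations, then infected with MR766 virus stock grown in C6/36 mosquito cells (5 μL inoculum per well). After 24 h the cells were fixed in 4% paraformaldehyde and read by immunofluorescence. Mycophenolic acid was the positive control. EC50 came from 10-point dose–response curves in triplicate. CC50 was measured in uninfected Vero cells, and SI = CC50/EC50.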

[5] = system: ZIKV NS3 protease; conditions: read-out: IC50 (viral protease); ref Pathak et al. (2020) [49]; cited from earlier work
[6] = system: ZIKV; conditions: read-out: EC50 (anti-ZIKV); in vitro assays; ref Pathak et al. (2020) [49]; cited from earlier work

erythrosine B
IC50 [1]: 1.7 µM

COc1ccc2cc3[n+](cc2c1OC)CCc1cc2c(cc1-3)OCO2 [Berberine chloride, berberine chloride]
nauplii mortality ([2]; at 125 μg/mL, 24 h): all the nauplii were dead
LD50 (median lethal dose) ([2]; brine shrimp nauplii, 24 h, probit analysis of 6-point dose (16–500 μg/mL)): 27.0 µg/mL

CC(C)C[C@H]1C(=O)N2CCC[C@H]2[C@]2(O)O[C@](NC(=O)[C@@H]3C=C4c5cccc6[nH]c(Br)c(c56)C[C@H]4N(C)C3)(C(C)C)C(=O)N12 [bromocriptine]
IC50 [1]: 21.6 µM

COc1c(C)c2c(c(O)c1C/C=C(\C)CCC(=O)O)C(=O)OC2 [MPA, mycophenolic acid]
CC50 [3]: > 1000 µM
SI: Selectivity index (CC50/EC50) ([4]; ZIKV MR766 / Vero cells): >1063
EC50 ([4]; Zika virus, Vero, 24 h, read-out: EC50 (median effective concentration)): 0.94 µM

C=C[C@@H]1C[C@]1(NC(=O)[C@@H]1C[C@@H](Oc2ncc(OC)c3ccc(Cl)cc23)CN1C(=O)[C@@H](NC(=O)OC(C)(C)C)C(C)(C)C)C(=O)NS(=O)(=O)C1CC1 [asunaprevir]
IC50 [5]: 6 µM
EC50 [6]: 4.7 µM

Oc1cccc(-c2c3nc(c(-c4cccc(O)c4)c4ccc([nH]4)c(-c4cccc(O)c4)c4nc(c(-c5cccc(O)c5)c5ccc2[nH]5)CC4)C=C3)c1 [temoporfin]
IC50 [1]: 1.1 µM

CN1[C@@H]2CC[C@H]1C[C@@H](OC(=O)C(CO)c1ccccc1)C2 (stereo partly shown) [Atropine SO4, Atropine sulfate monohydrate]
nauplii mortality ([2]; after 24 h): below 20%

COc1ccc2c(O[C@@H]3C[C@H]4C(=O)N[C@]5(C(=O)NS(=O)(=O)C6CC6)C[C@H]5/C=C\CCCCN(C)C(=O)[C@@H]4C3)cc(-c3nc(C(C)C)cs3)nc2c1C [simeprevir]
IC50 [5]: 2.6 µM

CO[C@@H]1[C@@H](OC(N)=O)[C@@H](O)[C@H](Oc2ccc3c(O)c(NC(=O)c4ccc(O)c(CC=C(C)C)c4)c(=O)oc3c2C)OC1(C)C [novobiocin]
IC50 [1]: 14.2 µM
